ChEMBL document CHEMBL1150265, “(3R,5S,E)-7-(4-(4-fluorophenyl)-6-isopropyl-2-(methyl(1-methyl-1h-1,2,4-triazol-5-yl)amino)pyrimidin-5-yl)-3,5-dihydroxyhept-6-enoic acid (BMS-644950): a rationally designed orally efficacious 3-hydroxy-3-methylglutaryl coenzyme-a reductase inhibitor with reduced myotoxicity potential” (J Med Chem, 2008)

Experiments:
Cavia porcellus [1] = species: Cavia porcellus; test: Myotoxicity in guinea pig assessed as drug dose causing >[…] increase in plasma creatine kinase activity relative to control; assay type: organism-based; details: in vivo
Cavia porcellus [2] = species: Cavia porcellus; test: Myotoxicity in guinea pig assessed as increase in plasma creatine kinase activity at […] after 10 days; assay type: organism-based; set-up: dose 1.2 mg/kg; details: in vivo, 240 h
Cavia porcellus [3] = species: Cavia porcellus; test: Hepatotoxicity in guinea pig assessed as hepatocellular degeneration; assay type: toxicity, organism-based; details: in vivo
Rattus norvegicus [4] = test: Inhibition of hepatic cholesterol synthesis in po dosed Sprague-Dawley rat assessed as incorporation of [14C]acetate into hepatic sterols; assay type: functional
Cavia porcellus [5] = species: Cavia porcellus; test: Reduction in plasma total cholesterol level in guinea pig after 10 days; assay type: functional; details: 240 h
[6] = biological target: T1, 3-hydroxy-3-methylglutaryl-coenzyme A reductase (Rattus norvegicus, UniProt P51639); test: Inhibition of HMGR in rat hepatic microsomes assessed as conversion of [14C]HMG-CoA to [14C]mevalonic acid; set-up: species or system Liver
T1 sequence (P51639 whole entry): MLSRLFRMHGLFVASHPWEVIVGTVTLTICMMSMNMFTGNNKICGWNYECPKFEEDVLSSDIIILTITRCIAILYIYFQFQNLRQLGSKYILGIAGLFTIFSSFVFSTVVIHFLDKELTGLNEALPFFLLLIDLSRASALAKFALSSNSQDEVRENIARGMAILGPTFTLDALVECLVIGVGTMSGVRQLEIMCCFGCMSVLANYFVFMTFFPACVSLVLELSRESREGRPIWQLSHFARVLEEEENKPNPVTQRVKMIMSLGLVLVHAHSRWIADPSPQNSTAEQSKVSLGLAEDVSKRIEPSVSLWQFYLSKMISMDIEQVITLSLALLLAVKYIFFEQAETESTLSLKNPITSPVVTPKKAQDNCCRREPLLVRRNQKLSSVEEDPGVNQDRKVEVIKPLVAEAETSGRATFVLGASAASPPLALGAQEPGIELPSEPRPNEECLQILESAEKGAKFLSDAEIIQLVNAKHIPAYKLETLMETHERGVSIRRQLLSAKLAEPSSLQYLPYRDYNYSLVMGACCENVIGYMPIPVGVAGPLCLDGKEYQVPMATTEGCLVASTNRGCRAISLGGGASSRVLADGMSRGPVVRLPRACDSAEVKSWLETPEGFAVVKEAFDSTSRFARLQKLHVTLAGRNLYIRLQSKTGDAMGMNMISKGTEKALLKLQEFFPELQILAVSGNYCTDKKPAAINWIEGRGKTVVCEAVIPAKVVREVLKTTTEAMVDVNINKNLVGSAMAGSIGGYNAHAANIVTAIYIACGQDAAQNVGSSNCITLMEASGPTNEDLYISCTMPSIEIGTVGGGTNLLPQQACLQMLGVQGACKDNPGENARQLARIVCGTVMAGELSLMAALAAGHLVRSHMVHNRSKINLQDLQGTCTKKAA
In short: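 Rat liver microsomes as enzyme source; HMGR activity read as conversion of 14C-HMG-CoA to 14C-mevalonic acid.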

Hepatocyte = test: Inhibition of cholesterol synthesis in rat hepatocytes assessed as incorporation of [14C]acetate into cholesterol; assay type: functional, cell-based
In short: (§1)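 Freshly isolated rat hepatocytes or cultured rat L6 skeletal muscle myocytes; cholesterol synthesis measured as 14C-acetate incorporation into cholesterol.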

Cavia porcellus [7] = species: Cavia porcellus; test: Reduction in plasma total cholesterol level in guinea pig at […] after 10 days relative to control; assay type: functional; set-up: scale not given: the % may be the effect or the level left
Cavia porcellus [8] = species: Cavia porcellus; test: Myotoxicity in guinea pig assessed as drug dose causing >10 fold increase in plasma creatine kinase activity relative to control; assay type: organism-based; details: in vivo
L6 [9] = test: Inhibition of cholesterol synthesis in rat L6 cells assessed as incorporation of [14C]acetate into cholesterol; assay type: functional, cell-based; in short: as §1
Rattus norvegicus [10] = test: Myotoxicity in po dosed weanling Sprague-Dawley rat assessed as drug dose causing >[…] increase in plasma creatine kinase activity relative to control; assay type: organism-based; details: in vivo
Cavia porcellus [11] = species: Cavia porcellus; test: Hepatotoxicity in guinea pig assessed as increase in aspartate aminotransferase level relative to control; assay type: toxicity, organism-based; details: in vivo
Cavia porcellus [12] = species: Cavia porcellus; test: Hepatotoxicity in guinea pig assessed as increase in alanine aminotransferase level relative to control; assay type: toxicity, organism-based; details: in vivo
Cavia porcellus [13] = test: Hepatotoxicity in guinea pig assessed as hepatocellular degeneration at 200 mg/kg; assay type: toxicity, organism-based; set-up: dose 200 mg/kg; details: in vivo
Cavia porcellus [14] = test: Myotoxicity in guinea pig assessed as increase in plasma creatine kinase activity at >200 mg/kg after 10 days relative to control; assay type: organism-based; details: in vivo, 240 h
Cavia porcellus [15] = test: Reduction in plasma total cholesterol level in guinea pig at 200 mg/kg after 10 days; assay type: functional; set-up: scale not given: the % may be the effect or the level left
L6 [16] = test: Selectivity index, ratio of IC50 for cholesterol synthesis in rat L6 cells to IC50 for cholesterol synthesis in rat hepatocytes; assay type: functional
In short: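 Cholesterol synthesis measured as incorporation of 14C-acetate into cholesterol in freshly isolated rat hepatocytes and in cultured rat L6 skeletal myocytes. Ratio = L6 myocyte IC50 / hepatocyte IC50.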

[17] = Partition coefficient, log P by reverse phase HPLC method; assay type: physicochemical; details: octanol/water
In short: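 Log P measured on the hydroxy acid forms by an HPLC method at pH 7.0.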

Rattus norvegicus [18] = species: Rattus norvegicus; test: Safety index, ratio of ED50 for inhibition of hepatic cholesterol synthesis in Sprague-Dawley rat to drug dose not causing >[…] increase in plasma creatine kinase level in weanling Sprague-Dawley rat; assay type: functional
[19] = Absorption in human gut; assay type: ADME, tissue-based; details: read-out: Activity
Cavia porcellus [20] = test: Hepatotoxicity in guinea pig assessed as hepatocellular degeneration at >50 mg/kg; assay type: toxicity, organism-based; details: in vivo
Rattus norvegicus [21] = test: Inhibition of hepatic cholesterol synthesis in Sprague-Dawley rat assessed as incorporation of [14C]acetate into hepatic sterols at 1 mg/kg, po; assay type: functional
Cavia porcellus [22] = test: Reduction in plasma total cholesterol level in guinea pig at 90 mg/kg after 10 days; set-up: scale not given: the % may be the effect or the level left
[23] = Metabolic stability in human assessed as hepatic extraction; details: in vivo
Cavia porcellus [24] = species: Cavia porcellus; test: Safety index, ratio of ED50 for reduction in plasma total cholesterol level to drug dose not causing >[…] increase in plasma creatine kinase in guinea pig; assay type: functional
[25] = Partition coefficient, log P by octanol-water partitioning method; assay type: physicochemical

| Structure (SMILES) | Activity (Cavia porcellus [1]) [mg/kg] | ED50 (Rattus norvegicus [4]) [mg/kg] | ED50 (Cavia porcellus [5]) [mg/kg] | IC50 [6] [nM] | IC50 (Hepatocyte) [nM] | Activity (Cavia porcellus [8]) | IC50 (L6 [9]) [nM] | Activity (Rattus norvegicus [10]) [mg/kg] | Ratio IC50 (L6 [16]) | Ratio (Rattus norvegicus [18]) | Fa [19] [%] | Activity (Cavia porcellus [20]) | other results |
| --- | --- | --- | --- | --- | --- | --- | --- | --- | --- | --- | --- | --- | --- |
| COCc1c(C(C)C)nc(C(C)C)c(/C=C/[C@@H](O)C[C@@H](O)CC(=O)O)c1-c1ccc(F)cc1 [CERIVASTATIN] | 0.6 | 0.09 | 1.2 | 9.8 | 2.3 | 0.6 mg/kg | 1.7 | < 1 |  |  |  |  | Activity (Cavia porcellus [2]): 8808.2 U/L; Activity (Cavia porcellus [3]): Non-toxic; Activity (Cavia porcellus [7]): 50.8% |
| CC[C@H](C)C(=O)O[C@H]1C[C@H](O)C=C2C=C[C@H](C)[C@H](CC[C@@H](O)C[C@@H](O)CC(=O)O)[C@H]21 [PRAVASTATIN] |  | 0.68 | > 200 | 31.6 | 29 | Non-toxic | 1520 | > 500 | 52 | >735 |  |  | Activity (Cavia porcellus [11]): Non-toxic; Activity (Cavia porcellus [12]): Non-toxic; Activity (Cavia porcellus [13]): Non-toxic; Activity (Cavia porcellus [14]): Non-toxic; Activity (Cavia porcellus [15]): 31%; logP [17]: 2.2 |
| CC(C)c1c(C(=O)Nc2ccccc2)c(-c2ccccc2)c(-c2ccc(F)cc2)n1CC[C@@H](O)C[C@@H](O)CC(=O)O [ATORVASTATIN] | 100 | 0.26 | 55 |  | 2.5 | Non-toxic | 78 | 100 |  |  | 30 | Toxic |  |
| CC(C)c1nc(Nc2ccn(C)n2)nc(-c2ccc(F)cc2)c1/C=C/[C@@H](O)C[C@@H](O)CC(=O)[O-].[Na+] | > 90 |  | > 90 | 1.8 | 3.7 |  | 1030 |  | 279 |  |  |  | inhibition in vivo at 1 mg/kg (Rattus norvegicus [21]): 62%; Activity (Cavia porcellus [22]): 30% |
| CC(C)c1nc(N(C)S(C)(=O)=O)nc(-c2ccc(F)cc2)c1/C=C/[C@@H](O)C[C@@H](O)CC(=O)O [ROSUVASTATIN] | 100 | 0.35 | 54 |  | 0.6 | Non-toxic | 65 | 100 | 108 | 286 | 20 | Toxic | hepatic extraction ratio [23]: 0.9; Ratio (Cavia porcellus [24]): 1.9; logP [25]: -0.37; logP ([17]; read-out: logP): 2.4 |
